Assay results taken from publication PMC8520753 (CPT: Pharmacometrics & Systems Pharmacology, 2021).
Entries after “also recorded” stand apart in the source; their conditions may differ. Like-named read-outs stand apart in the source and are kept apart here.

Columns and labels:
[1] = subject with a bodyweight of 70 kg; cited from earlier work
[2] = integrated PopPK model in adults; cited from earlier work
[3] = cited from earlier work
[4] = cited from earlier work; remark: listed apart in the source
[5] = Refined pediatric population pharmacokinetic; type: in vivo, children (pediatric patients); conditions: for Relative oral bioavailability: set to 100% for 0.12 mg/kg
Method in brief: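 Children from birth to <18 y (VTE and post-Fontan) received oral bodyweight-adjusted rivaroxaban at 0.4 mg–20 mg, as single or multiple o.d./b.i.d./t.i.d. doses of tablet, oral suspension or granules. Plasma concentrations were fitted by PopPK with an 82.48 kg adult reference weight. Age, dose/kg on F1, formulation on ka, renal function and Fontan were screened graphically, then against random-effect estimates.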

[6] = biological target: CYP3A7 (Homo sapiens, UniProt P24462); test: In vitro analyses of CYP3A7 contribution; type: in vitro ADME; conditions: historic and recently repeated in vitro analyses, unpublished, data on file
CYP3A7, sequence (P24462 whole entry): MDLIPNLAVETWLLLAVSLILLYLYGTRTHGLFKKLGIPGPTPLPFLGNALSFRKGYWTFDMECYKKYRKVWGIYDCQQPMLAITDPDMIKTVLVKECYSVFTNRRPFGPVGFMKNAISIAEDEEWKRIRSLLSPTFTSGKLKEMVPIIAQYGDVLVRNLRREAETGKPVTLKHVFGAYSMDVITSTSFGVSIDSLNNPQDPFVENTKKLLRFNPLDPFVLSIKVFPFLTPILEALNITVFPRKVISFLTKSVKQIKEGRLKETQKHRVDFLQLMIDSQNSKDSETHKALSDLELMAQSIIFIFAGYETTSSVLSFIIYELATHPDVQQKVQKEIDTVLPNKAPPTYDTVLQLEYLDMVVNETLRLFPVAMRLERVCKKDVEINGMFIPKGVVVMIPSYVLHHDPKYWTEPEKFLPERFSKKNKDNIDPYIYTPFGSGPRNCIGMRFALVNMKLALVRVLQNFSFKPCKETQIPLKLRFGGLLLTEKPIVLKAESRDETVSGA

[7] = PopPK fixed effect, children, reference BW 82.48 kg

SMILES: O=C(NC[C@H]1CN(c2ccc(N3CCOCC3=O)cc2)C(=O)O1)c1ccc(Cl)s1 [rivaroxaban]
- Total plasma clearance [1]: 7.26 L/h
- Total plasma clearance [2]: 6.58 L/h
- Biopharmaceutics Classification System class [3]: class 2
- Share of elimination by CYP3A, glomerular filtration and tubular secretion ([4]; adult mass balance data): ~ 54%
- Excreted unchanged via feces ([4]; adult mass balance): 7%
- Share of elimination by CYP2J2 ([4]; adult mass balance): 14%
- Share of elimination by CYP-independent hydrolysis ([4]; adult mass balance): 14%
- Unaccounted in the mass balance study ([4]; adult mass balance): 11%
- ka, tablet, granules for oral suspension and diluted ready-to-use oral suspension [5]: 0.799 h⁻¹
- ka, undiluted ready-to-use oral suspension [5]: 0.226 h⁻¹
- ka for tablets, granules and diluted suspension ([5]; PopPK fixed effect, children): 0.799 h⁻¹
- ka for undiluted suspension ([5]; PopPK fixed effect, children): 0.226 h⁻¹
- CL for subject with BW of 82.48 kg [5, 7]: 8.02 L/h
- Q for subjects with BW of 82.48 kg [5, 7]: 2.50 L/h
- Vc for subject with BW of 82.48 kg [5, 7]: 53.2 L
- Vp for subject with BW of 82.48 kg [5, 7]: 59.1 L
- Exponent to scale Vc and Vp on BW ([5]; allometric exponent, assumed identical for Vc and Vp): 0.821
- Exponent to scale Q on BW ([5]; allometric exponent, children): 0.761
- Relative oral bioavailability ([5]; at 0.30 mg/kg): 79.1%
- Relative oral bioavailability ([5]; at 0.50 mg/kg): 68.1%
- Effect of bodyweight on CL, Q, Vc and Vp ([5]; covariate analysis): significant effect
- Effect of age on CL or F1 ([5]; covariate analysis, age 0 to 18 years): No effect
- Influence of renal function on PK ([5]; covariate analysis, four approaches, eGFR 43.8 to 456 ml/min/1.73 m^2): None of the four methods to test for an influence of renal function led to a significant improvement; also recorded: None of the four tested methods could improve the model fit
- Effect of comedication (weak or moderate CYP3A4 inhibitors, CYP3A4 inducers) on CL or F1 ([5]; exploratory evaluation): no significant effect
- clearance ([5]; human, plasma, oral): 134 mL/min
- ωCL2 (exponential), interindividual variability ([5]; random effect on CL): 0.0705
- ωF12 (exponential), interindividual variability ([5]; random effect on F1): 0.0612
- Population variation of CL (interindividual variability) ([5]; sqrt{exp(ω^2)-1}*100): 27.0%
- Population variation of F1 (interindividual variability) ([5]; sqrt{exp(ω^2)-1}*100): 25.1%
- Dose-dependency of relative oral bioavailability ([5]; ~0.1 to 0.5 mg/kg single doses): decrease with increasing dose per bodyweight
- Contribution of CYP3A7 to the high clearance below 2 years [6]: could also be excluded
